# Results pooled from the literature.
# Each line is one published result; the experiments were not run side by side.
# Cell line: MOLT-4
# Read-out: cell growth or viability
SMILES,technique,time,IC50
O=C(NO)c1ccc(Cn2cnc3c(Nc4ccc(Cl)cc4)ncnc32)cc1,MTT,72 h,190 nM
O=C(CSc1nc2ccccc2s1)N/N=C/c1ccc(OCC(=O)Nc2cccc([N+](=O)[O-])c2)cc1,MTS,72 h,15300 nM
Cc1nc(Nc2ncc(C(=O)Nc3c(C)cccc3Cl)s2)cc(N2CC[C@H](O)C2)n1,ATP luminescence,72 h,> 10000 nM
CCS(=O)(=O)NC(=O)c1nc(N2CCc3cccc(C(=O)Nc4nc5ccccc5s4)c3C2)ccc1-c1cnn(CC23CC4CC(CC(C4)C2)C3)c1C,MTS,48 h,5.1 nM
O=C(CSc1nc2ccccc2s1)N/N=C/c1ccc(OCC(=O)Nc2cccc(Br)c2)cc1,MTS,72 h,> 100000 nM
Cc1c(-c2ccc(N3CCc4cccc(C(=O)Nc5nc6ccccc6s5)c4C3)nc2C(=O)O)cnn1CC12CC3CC(C1)CC(C(=O)NCCCCCCCCCCCCNc1cccc4c1C(=O)N(C1CCC(=O)NC1=O)C4=O)(C3)C2 (centres unmarked),MTS,48 h,49.4 nM
CN1CCC(NC2CCc3[nH]c4c(C(N)=O)ccc(-c5ccccc5Cl)c4c3C2)CC1 (centres unmarked),,96 h,18.7 nM
O=C(NO)c1ccc(Cn2cnc3c(Nc4ccc(Br)cc4F)ncnc32)cc1,MTT,72 h,530 nM
Cc1ncsc1-c1ccc([C@H](C)NC(=O)[C@@H]2C[C@@H](O)CN2C(=O)[C@@H](NC(=O)CCCCCCS(=O)(=O)NC(=O)c2nc(N3CCc4cccc(C(=O)Nc5nc6ccccc6s5)c4C3)ccc2-c2cnn(CC34CC5CC(CC(C5)C3)C4)c2C)C(C)(C)C)cc1,MTS,48 h,4.5 nM
O=C(CSc1nc2ccccc2s1)N/N=C/c1ccc(OCC(=O)Nc2ccc(Br)cc2)cc1,MTS,72 h,> 100000 nM
COc1ccc(Nc2ncnc3c2ncn3Cc2ccc(C(=O)NO)cc2)cc1,MTT,72 h,460 nM
